Assay results: the EternaBench riboswitch data

Tested on: MS2 coat protein
Assay: apparent Kd, MS2 coat protein; higher = weaker binding; RNA-MaP array; FMN 200 µM where present
Procedure, shortened: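 Stalled E. coli RNA polymerase transcribed the designs on Illumina sequencing-chip clusters. SNAP-549-labelled MS2 coat protein was titrated from 0.7 or 1.5 nM, doubling to 3 µM, without and then with constant ligand, in 100 mM Tris-HCl pH 7.5, 80 mM KCl, 4 mM MgCl2, BSA, DTT, yeast tRNA and Tween-20. Per-cluster binding curves were fitted to green signal normalised to red-channel RNA signal and control-cluster median Fmax. The apparent Kd is the median of the filtered fits.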

[1] = designed as: OFF switch for flavin mononucleotide, no ligand
[2] = ligand present: flavin mononucleotide, designed as: OFF switch for flavin mononucleotide
[3] = designed as: ON switch for flavin mononucleotide, no ligand
[4] = ligand present: flavin mononucleotide, designed as: ON switch for flavin mononucleotide

Sequence | apparent Kd [1] [nM] | apparent Kd [2] [nM] | apparent Kd [3] [nM] | apparent Kd [4] [nM]
ACAGGCUUCGAGAAGGACAUGAGGAUCACCCAUGUGCGUGUGAAGCAGCCGUGAGGCUGCAUCAUGUAGGAUAUCGGAGUCUGA | 75.5 | 559 |  | 
ACAGUAUAUGUAGGAUAUCGUUGGUUAGAUAGGCGAGAAGGGCAUAGUACAUGAGGAUCACCCAUGUGUUGGUCCUCGCAGAAA | 454 | 237 |  | 
ACAUAAAUUCGAGGAUAUCGGUGAUAUAAUUUACGAGAAGGCGAUAAUAGUUAUAAACUUAUAGACAUGAGGAUCACCCAUGUA |  |  | 30.2 | 28.3
ACAUACAUUCGAGGAUAUCGGUGAACAUAUUAACGAGAAGGCGAUAUAAUUUUUAAUCUUAUAAACAUGAGGAUCACCCAUGUA |  |  | 21.9 | 20.2
ACAUACAUUCGAGGAUAUCGGUGAUUAAUAAUACGAGAAGGCGAUUUAAGAUAUAAAAUUUUAGACAUGAGGAUCACCCAUGUA |  |  | 27.9 | 23.9
ACAUACAUUCGAGGAUAUCGGUGAUUAAUAAUACGAGAAGGCGAUUUAAGGCAUAAAGCCUUAGACAUGAGGAUCACCCAUGUA |  |  | 97.9 | 43.8
ACAUACAUUCGAGGAUAUCGGUGAUUAAUUUUACGAGAAGGCGAUUUAAGGCAUAAUGCUUUAGACAUGAGGAUCACCCAUGUA |  |  | 72.9 | 34.4
ACAUGAGGAUCACCCAUGUAAACAUAGGAUAUUGGUGAUCAGGCAUGUUAUACAGGAUAUGUCUGCGAGAAGGAUGCACGUUGC |  |  | 583 | 465
ACAUGAGGAUCACCCAUGUAGAAUGAAGAAGGAUGUUACUUGAGACUCACCCAUGUACAUAGGACAUAGGAUAUUCUAAUAAUU |  |  | 10.1 | 7.83
ACAUGAGGAUCACCCAUGUAUAGAAUUGAAUGUUAAGAUACGUAGGAUAUCGAGUUUAGUAUGAUCGAGAAGGACGAUCUGAUA |  |  | 19.8 | 13.6
ACAUGAGGAUCACCCAUGUAUUACAUGGUUAUGUUUAUUAACAGAAGGCGAAAUUACCACUUGAUCGAGGAUAUGUAUUCAAUU | 73 | 59.7 |  | 
ACAUGAGGAUCACCCAUGUAUUUAUUUGAAUCUUAAGUUACGUAGGAUAUCGUGUAUACUAUCAUCGAGAAGGACGAUGUGAUA |  |  | 15.4 | 13.6
ACAUGAGGAUCACCCAUGUGAAAAGAAUGGCUGACACAGAGAUAGGAUAUAUGUGCAUAUCAAACAUAGAAGGGUCAUGACUGG | 30.3 | 30.2 |  | 
ACAUGAGGAUCACCCAUGUGUCAACCAGAAGGCACAUUACGUAUUUCUAUGUGUGCGUAAAUAAGUGAGGAUAUGGAUAAUAGA |  |  | 11.2 | 7.21
ACAUGAGGAUCACCCAUGUGUGCAUAGGAUAUUGAGGAUCAGGGAUGUUUUUUUGGAUAUGCCCACAAGAAGGAUGAAAGUAUU |  |  | 13.2 | 12.6
ACAUGAGGAUCACCCAUGUGUGCAUAGGAUAUUGAGGAUUUGGGAUGUUUUUUUGGAUUUGCCCACAAGAAGGAUGAAAGUGUU |  |  | 12.8 | 11.3
ACAUGAGGAUCACCCAUGUUAUCUGGGACUUCAAUUAUUUCUAGAAGGCUGUUUACUUGUUAGUCAGAGGAUAUAGAAUUAAAU | 31.1 | 32.3 |  | 
ACAUGAGGAUCACCCAUGUUCACAUAGGAUAUUGAUUUUAUUGGUUUUAGAAUAGUUAUUAAGCUCAAGAAGGAUGCCAGUUGU |  |  | 12.4 | 9.97
ACAUGAGGAUCACCCAUGUUGAAUUAGGAUAUUUGACUGCACAUGAGGUUCUCCCAUGUUCAACCGGAGAAGGGAUUAAUAAUU |  |  | 318 | 132
ACAUGAGGAUCACCCAUGUUGAAUUAGGAUAUUUGACUGCGCAUGAGGUUCUCCCAUGUUCAACCGGAGAAGGGAUUAAUAAUU |  |  | 273 | 150
ACAUGAGGAUCACCCAUGUUGACAUAGGAUAUACAACAAUAGUUACAAUCAUGUACUAUUUGAUAGUAGAAGGAUGGAACAUGA | 15.2 | 25.8 |  | 
ACAUGAGGAUCACCCAUGUUUAUUGGGUACUAUACUAUCAGCAAGGAUAUGCAAAUUUUUUUUACGCAGAAGGUGCAGGAACCU | 523 | 334 |  | 
ACAUGAGGAUCACCCAUGUUUGCAUAGGAUAUUGAGGAUUAGGGAUGUUUUUUUGGAUUUGCCCACAAGAAGGAUGUAUGUUUU |  |  | 8.56 | 7.96
ACAUGAGGAUCACCCAUGUUUUUCGGGUACUCUUUUUACAGCAAGGAUAUGCAUGUUUUUUUUACGCAGAAGGUGCUUUACGUC | 102 | 165 |  | 
ACAUGAGGAUCUCCCAUGUAAAAUUAGGAUAUAUGACUGCACAUGAGGAUCACCCAUGUUUUACCGUAGAAGGGAUAAAUAAUU |  |  | 867 | 855
ACAUGAUAUGUAGGAUAUCACAUUAAUUGAUUCAUAUUUCAAUAUAGCAUUUGAGAAGGACAUUUACAUGAGGAUCACCCAUGU | 9.18 | 8.64 |  | 
ACAUGAUCAGGAUAUACAUGAGGAUCACCCAUGUUUAUCAGGGAAAAACCUUCUACAUGUAGAAGGGAUCUUGU | 14.9 | 14.2 |  | 

Sequence | apparent Kd [1] [nM] | apparent Kd [2] [nM] | apparent Kd [3] [nM] | apparent Kd [4] [nM]
ACAUGAUUCAAGAAGGAUGUAUUUGAUUUGAUCAUAGGAUAUUGUUAUUUUGUUUACUCUAAUAACAUGAGGAUCACCCAUGUA |  |  | 14.4 | 10.4
ACAUGCAUUCGAGGAUAUCGGUGAUUAAUUCUACGAGAAGGCGAUUUAAGAUAUAUUGUUUUAGACAUGAGGAUCACCCAUGUA |  |  | 29 | 23.2
ACAUGCGGAUGAGGAUAUUCAUUUAUGAGGAUAGAAGAAGGCAUACAUGAGGAUCACCCAUGUAUACGCAUGAGGAUCCCUUAC | 39.1 | 41 |  | 
ACAUGGAAGUAGAAGGGUAAUACUUUAGAAUGUACCAUUAGAUGAUGUUAUACAGGAUAUGCUAACAUGAGGAUCACCCAUGUG | 25.6 | 19.8 |  | 
ACAUGUUUUACAGGAUAUGUUAUACAAUAAACAAUCAGUUAUUAUGAUUUUACAGAAGGGUAUACAUGAGGAUCACCCAUGUUA | 23 | 19.1 |  | 
ACAUUAGUAUCACAUGUAUUACAUGAGGAUCACCCAUGUUACUAGGAUAUGUAUUAGAAUUUACAACAGAAGGAGUUAAUUUGU | 7.52 | 7.7 |  | 
ACCAUUUACUAAUUAUCUAUACAUGAGGAUCACCCAUGUUAAGAGGAUAUCAUCGUGAAACACGAUGAGAAGGCUUAGCAUUCG | 54.5 | 187 |  | 
ACCAUUUACUAAUUAUCUAUACAUGAGGAUCACCCAUGUUAAGAGGAUAUCAUCGUGAAACGCGAUGAGAAGGCUUAGCAUUCG | 55.2 | 172 |  | 
ACCCGCAGCCGUCAGGAUAUGUUCGCGUCAACAUGAGGAUCACCCAUGUGUGACAAGAAGUACACGCAGAAGGGAUCAAUGCGGG |  |  | 16.4 | 18.3
ACCCGGGCUAACAUGAGGAUCACCCAUGUGUUAUACUUAAUAUAGGAUAUGUUUAUACUUUUUGGGCAGAAGGAUGGCCCGGGU |  |  | 80.1 | 62.5
ACCGUGUCAGGAUAUCCUGCUGUGCGGAAUCUGUAUUCACGGGAGAAGGGACAUGAGGAUCACCCAUGUUUGAG | 19.6 | 18.6 |  | 
ACCUUACUGGUCAGGAUAUACAGUCUUGGGUGGGUGUAGAAGGGACAUGAGGAUCACCCAUGUAGGUUGCAGCA | 129 | 126 |  | 
ACGAAGAAACAGAAGGGUAAAUUAGUUAAUUAUUAUUUGGUUAUGCACUACAGGAUAUGUAUAACAUGAGGAUCACCCAUGUAC |  |  | 87.2 | 53.5
ACGAAGAUACAGAAGGGUAUAUUAGUUAAUUAUAAUUUGGUUAUGCACUACAGGAUAUGUUUAACAUGAGGAUCACCCAUGUUC |  |  | 13.9 | 10.8
ACGACGAAAGUCGAACGAUGUACGAGAAGGACAUGAGGAUCACCCAUGUUAUCUGUAAUAGACAUGUAGGAUAUCGUACAUCGA | 8.26 | 26.6 |  | 
ACGCCCUAGUAGAAGGGACAUCGGCUGGUAAGCAUCAUCUCCUUCUCACAUGAGGAUCACCCAUGUCAGGAUAUACUAGGAUGC | 12.2 | 35.1 |  | 
ACGCGUUGGGAGAAGGUACAUUAAAUUAGUUACACAUGAGGAUCACCCAUGUAAGGAUAUCCCAUCGUGUAAUAUUAUACAGCA | 9.76 | 9.62 |  | 
ACGCUUUGGGAGAAGGUACGUUAAAUUUUUUCCACAUGAGGAUCACCCAUGUAAGGAUAUCCCAUCGUUAAAUAGUCUUCAGCA | 9.45 | 9.02 |  | 
ACGGAGUCAGGAUAUUUAGAGCGUUGGCAAUGCUAGCGCAUGGAGAAGGGACAUGAGGAUCACCCAUGUUUGGA | 39.9 | 39.9 |  | 
ACGGCACAUGAGGAUCACCCAUGUGCCGAGAGGCGAGGAUAUCGAAAAAAAAAAAAAAAACGAGAAGGCGCGAGAA |  |  | 16.5 | 14.4
ACGGCUAACCCAGUUUAGAUCUCAAGAAGGGUACACUGGGCAAGGUACAUGAGGAUCACCCAUGUACAGGAUAUUGAGAUGAGA | 12.1 | 34.1 |  | 
ACGGUGGUCACAGGAUAUCCGGCCCGCGUGCUCGGAGAAGGGUGACUCAGAACCACAUGAGGAUCACCCAUGUGCCUUGCCGUA |  |  | 122 | 25.1
ACGGUUUACCAGAAGGACAUGAGGAUCACCCAUGUAGGAUAUGGGAAGUUGGUCUCCUUCAAAUAAGGCCCUCAGAGCUUCAAA |  |  | 446 | 31.2
ACGUCCCUCCAGAAGGGCAACUCGACAUGAGGAUCACCCAUGUUUACUUGCAGGAUAUGGUGGUAGAUCUAGUUAGCUCGAAGG |  |  | 176 | 47.4
ACGUGACAUGAGGAUCACCCAUGUGAGGAUAUCUGGAUAAUUUUUAUUUUAGAUAUCCAGAGAAGGCACAUGUU | 206 | 173 |  | 
ACGUGUCGUGUAGGAUAUGACACAGGAAACUGGUCAGAAGGACAUGAGGAUCACCCAUGUAAAGUGUUUAAGAAUGACGUAUGC | 43.9 | 106 |  | 
ACGUGUCGUGUAGGAUAUGACACAGGAAACUGGUCAGAAGGACAUGAGGAUCACCCAUGUAAAGUGUUUAAGGAUGACGUAUGC | 49.9 | 151 |  | 
